Experimental data as given in ChEMBL document CHEMBL3259629, “Discovery and optimization of piperidyl-1,2,3-triazole ureas as potent, selective, and in vivo-active inhibitors of α/β-hydrolase domain containing 6 (ABHD6)” (J Med Chem, 2013).
Active and inactive are the calls of the source. The rule behind the calls is not given here.

Experiments:
[1] = target: Acyl-protein thioesterase 2 (Mus musculus) (UniProt Q9WTL7); assay: Inhibition of FP-rhodamine-labelled recombinant mouse LYPLA2 at 10 uM preincubated for 30 mins followed by FP-rhodamine labelling measured after 30 mins by gel-based competitive ABPP assay
[2] = target: Acyl-protein thioesterase 2 (Mus musculus) (UniProt Q9WTL7); assay: Inhibition of FP-rhodamine-labelled recombinant mouse LYPLA2 at 1 uM preincubated for 30 mins followed by FP-rhodamine labelling measured after 30 mins by gel-based competitive ABPP assay
[3] = target: T1, Diacylglycerol lipase-beta (Mus musculus) (UniProt Q91WC9); assay: Inhibition of FP-rhodamine-labelled recombinant mouse DAGLbeta expressed in HEK293T cells at 1 uM preincubated for 30 mins followed by FP-rhodamine labelling measured after 30 mins by gel-based competitive ABPP assay; format: cell-based; details: HEK-293T
T1 sequence (whole entry): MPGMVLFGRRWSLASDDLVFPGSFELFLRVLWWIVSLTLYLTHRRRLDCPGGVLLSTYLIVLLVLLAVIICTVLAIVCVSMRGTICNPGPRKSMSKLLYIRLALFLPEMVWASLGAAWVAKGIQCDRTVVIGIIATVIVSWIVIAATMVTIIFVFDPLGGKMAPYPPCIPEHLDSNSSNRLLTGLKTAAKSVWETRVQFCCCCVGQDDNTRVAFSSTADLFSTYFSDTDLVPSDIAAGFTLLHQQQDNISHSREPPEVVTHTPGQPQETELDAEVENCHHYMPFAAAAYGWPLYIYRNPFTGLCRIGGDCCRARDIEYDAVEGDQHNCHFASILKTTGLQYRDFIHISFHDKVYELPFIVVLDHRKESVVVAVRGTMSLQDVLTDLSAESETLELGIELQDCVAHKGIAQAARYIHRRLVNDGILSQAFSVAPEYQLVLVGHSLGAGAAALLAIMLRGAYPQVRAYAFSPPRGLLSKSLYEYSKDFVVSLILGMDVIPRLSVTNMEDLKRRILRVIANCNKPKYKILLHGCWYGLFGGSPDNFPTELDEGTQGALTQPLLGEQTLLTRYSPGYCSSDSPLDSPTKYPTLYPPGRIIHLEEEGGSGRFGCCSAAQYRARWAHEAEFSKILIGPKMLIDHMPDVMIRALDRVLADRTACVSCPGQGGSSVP
Outline: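 Mouse DAGLβ transiently overexpressed in HEK293T. Lysate diluted to 0.3 mg/mL in 50 mM HEPES pH 7.2, 100 mM NaCl, 5 mM CaCl₂, 0.1% Triton X-100, 10% DMSO. Compound preincubated 30 min at 37 °C, then 1 μM probe for 30 min at 37 °C, SDS-PAGE and in-gel fluorescence.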

[4] = target: T2, Acylamino-acid-releasing enzyme (Mus musculus) (UniProt Q8R146); assay: Inhibition of FP-rhodamine-labelled recombinant mouse APEH at 10 uM preincubated for 30 mins followed by FP-rhodamine labelling measured after 30 mins by gel-based competitive ABPP assay
T2 sequence (whole entry): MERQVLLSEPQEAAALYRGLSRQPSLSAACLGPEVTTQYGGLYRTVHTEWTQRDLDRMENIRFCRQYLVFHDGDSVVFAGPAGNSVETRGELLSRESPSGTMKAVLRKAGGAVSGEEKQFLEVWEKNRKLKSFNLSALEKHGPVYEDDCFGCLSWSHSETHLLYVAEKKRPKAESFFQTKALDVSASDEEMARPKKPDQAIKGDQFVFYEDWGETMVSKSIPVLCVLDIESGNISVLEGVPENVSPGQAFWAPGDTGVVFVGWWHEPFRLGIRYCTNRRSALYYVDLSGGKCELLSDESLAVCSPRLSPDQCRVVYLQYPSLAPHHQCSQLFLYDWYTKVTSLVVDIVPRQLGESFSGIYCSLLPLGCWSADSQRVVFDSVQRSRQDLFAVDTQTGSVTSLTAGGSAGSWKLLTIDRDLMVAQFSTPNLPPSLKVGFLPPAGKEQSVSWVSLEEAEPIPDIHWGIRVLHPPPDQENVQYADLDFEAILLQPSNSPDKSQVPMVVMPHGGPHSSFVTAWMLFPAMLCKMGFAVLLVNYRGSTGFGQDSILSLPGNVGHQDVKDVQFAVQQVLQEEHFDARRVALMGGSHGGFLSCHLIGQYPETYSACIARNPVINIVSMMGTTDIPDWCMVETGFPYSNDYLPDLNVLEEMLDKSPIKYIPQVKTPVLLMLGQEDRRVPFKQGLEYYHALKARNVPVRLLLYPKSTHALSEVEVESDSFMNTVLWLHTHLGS

[5] = target: T3, Fatty-acid amide hydrolase 1 (Mus musculus) (UniProt O08914); assay: Inhibition of mouse brain FAAH at 10 uM after 30 mins by FP-rhodamine ABPP-based SDS-PAGE analysis relative to control
T3 sequence (whole entry): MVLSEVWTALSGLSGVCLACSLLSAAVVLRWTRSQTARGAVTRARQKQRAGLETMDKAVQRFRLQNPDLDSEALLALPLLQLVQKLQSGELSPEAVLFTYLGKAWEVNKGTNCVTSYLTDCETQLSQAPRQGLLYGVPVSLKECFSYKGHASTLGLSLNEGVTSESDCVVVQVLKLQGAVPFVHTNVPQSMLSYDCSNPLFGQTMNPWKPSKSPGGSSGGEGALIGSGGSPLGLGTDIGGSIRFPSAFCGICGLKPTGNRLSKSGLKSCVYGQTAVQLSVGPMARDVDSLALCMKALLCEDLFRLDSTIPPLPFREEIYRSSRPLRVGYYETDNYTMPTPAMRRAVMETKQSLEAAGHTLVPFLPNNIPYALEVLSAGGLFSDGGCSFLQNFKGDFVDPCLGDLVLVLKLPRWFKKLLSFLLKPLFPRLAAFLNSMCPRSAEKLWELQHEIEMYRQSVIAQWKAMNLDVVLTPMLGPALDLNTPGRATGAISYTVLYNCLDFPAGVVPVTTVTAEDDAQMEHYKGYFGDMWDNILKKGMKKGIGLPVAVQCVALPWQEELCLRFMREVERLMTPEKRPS

[6] = target: T4, Monoacylglycerol lipase ABHD6 (Mus musculus) (UniProt Q8R2Y0); assay: Inhibition of ABHD6 in FP-rhodamine-labelled mouse brain membrane at 10 nM preincubated for 30 mins followed by FP-rhodamine labelling measured after 30 mins by gel-based competitive ABPP assay; format: tissue-based
T4 sequence (whole entry): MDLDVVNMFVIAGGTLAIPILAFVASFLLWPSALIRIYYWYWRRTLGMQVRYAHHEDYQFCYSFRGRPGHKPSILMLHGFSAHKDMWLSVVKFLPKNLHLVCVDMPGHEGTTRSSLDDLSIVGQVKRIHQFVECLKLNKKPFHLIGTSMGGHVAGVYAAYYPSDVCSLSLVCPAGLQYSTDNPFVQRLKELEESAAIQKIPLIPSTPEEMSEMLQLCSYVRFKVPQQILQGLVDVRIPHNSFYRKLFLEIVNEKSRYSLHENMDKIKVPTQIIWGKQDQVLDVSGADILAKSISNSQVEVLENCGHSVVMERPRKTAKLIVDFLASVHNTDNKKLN
Outline: (§1)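 Mouse brain membrane proteome (1 mg/mL) preincubated with compound for 30 min at 37 °C, then labelled with FP-rhodamine or HT-01 (1 μM final) for 30 min at 37 °C. Quenched in SDS loading buffer, run on 10% SDS-PAGE and scanned for in-gel fluorescence. Bands assigned by gel migration.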

[7] = target: T4, Monoacylglycerol lipase ABHD6 (Mus musculus); assay: Inhibition of ABHD6 in FP-rhodamine-labelled mouse brain membrane at 1 nM preincubated for 30 mins followed by FP-rhodamine labelling measured after 30 mins by gel-based competitive ABPP assay; format: tissue-based; outline: as §1
[8] = target: Acyl-protein thioesterase 1 (Mus musculus) (UniProt P97823); assay: Inhibition of FP-rhodamine-labelled recombinant mouse LYPLA1 at 1 uM preincubated for 30 mins followed by FP-rhodamine labelling measured after 30 mins by gel-based competitive ABPP assay
[9] = target: Acyl-protein thioesterase 1 (Mus musculus) (UniProt P97823); assay: Inhibition of FP-rhodamine-labelled recombinant mouse LYPLA1 at 10 uM preincubated for 30 mins followed by FP-rhodamine labelling measured after 30 mins by gel-based competitive ABPP assay
[10] = target: T2, Acylamino-acid-releasing enzyme (Mus musculus); assay: Inhibition of FP-rhodamine-labelled recombinant mouse APEH at 1 uM preincubated for 30 mins followed by FP-rhodamine labelling measured after 30 mins by gel-based competitive ABPP assay

Sequence of Acyl-protein thioesterase 2 (Mus musculus) (Q9WTL7 whole entry): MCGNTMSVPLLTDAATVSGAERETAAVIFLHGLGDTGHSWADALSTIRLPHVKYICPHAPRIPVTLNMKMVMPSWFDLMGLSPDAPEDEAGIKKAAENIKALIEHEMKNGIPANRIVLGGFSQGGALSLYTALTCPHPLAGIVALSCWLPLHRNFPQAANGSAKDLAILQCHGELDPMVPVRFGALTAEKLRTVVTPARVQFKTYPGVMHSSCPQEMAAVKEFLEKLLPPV
Sequence of Acyl-protein thioesterase 1 (Mus musculus) (P97823 whole entry): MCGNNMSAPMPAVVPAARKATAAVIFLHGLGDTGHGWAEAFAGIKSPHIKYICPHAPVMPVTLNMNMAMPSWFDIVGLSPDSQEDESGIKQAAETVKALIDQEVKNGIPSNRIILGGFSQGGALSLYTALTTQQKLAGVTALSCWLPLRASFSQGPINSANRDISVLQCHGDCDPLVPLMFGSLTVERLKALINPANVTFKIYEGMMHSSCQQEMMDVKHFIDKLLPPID

For O=C(O)c1cccc(-c2ccc(-c3cn(C(=O)N4CCCCC4c4ccccc4)nn3)cc2)c1 (racemic), the inhibition [1] was “Active”, the inhibition [2] was “Active” and the inhibition [3] was 6%. The inhibition [4] was “Active”, the inhibition [5] was “Active” and the inhibition [6] was 100%. For the same compound, the inhibition [7] was 36%, the inhibition [8] was “Active” and the inhibition [9] was “Active”. The inhibition [10] was “Active”.
